Experimental data taken from ChEMBL document CHEMBL4007508, “Discovery and Pre-Clinical Characterization of Third-Generation 4-H Heteroaryldihydropyrimidine (HAP) Analogues as Hepatitis B Virus (HBV) Capsid Inhibitors” (J Med Chem, 2017).
Activity calls are given as the source filed them. No cut-off for these calls is given here.

Key:
[1] = Cytotoxicity against HBV infected human HepDE19 cells assessed as decrease in cell viability after 5 days by CCK8 assay; assay type: cell-based
How it was run: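 Tetracycline-inducible HBV HepDE19 cells seeded 5 × 10^3/well and treated with compounds. After 5 days, viability read by CCK-8 (2 h, 37 °C; absorbance 450 and 630 nm).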

[2] = Solubility of compound in phosphate buffer at pH 6.5 after one night incubation by HPLC-UV method; assay type: physicochemical
[3] = target: Voltage-gated inwardly rectifying potassium channel KCNH2 (Homo sapiens, UniProt Q12809); assay: (§1) Inhibition of human ERG
[4] = target: hERG (KCNH2) (Homo sapiens, UniProt Q12809); assay: as §1
[5] = Apparent partition coefficient, log D of the compound at pH 7.4; assay type: physicochemical; details: octanol/water
[6] = Acid ionization constant, pKa of the compound; assay type: physicochemical
[7] = Base ionization constant, pKa of the compound; assay type: physicochemical
[8] = Permeability of the compound at 150 uM after 18 hrs by PAMPA; assay type: physicochemical; details: read-out: permeability
[9] = Fraction unbound in human plasma at 1000 nM after 5 hrs by LC-MS/MS analysis; assay type: ADME, cell-free
[10] = Fraction unbound in mouse plasma at 1000 nM after 5 hrs by LC-MS/MS analysis; assay type: ADME, cell-free
[11] = Half life in mouse at 1 mg/kg, iv by LC-MS/MS analysis; assay type: ADME, organism-based; details: in vivo
How it was run: (§2)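 Single-dose mouse PK following standard procedures: IV 1 mg/kg and PO 3 mg/kg. Plasma CL, Vss, IV t1/2, PO Cmax, AUC(0−∞) in plasma (IV and PO) and liver (PO), and oral bioavailability F derived. Liver/plasma ratio uses the PO AUC(0−∞) values.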

[12] = Volume of distribution at steady state in mouse at 1 mg/kg, iv by LC-MS/MS analysis; assay type: ADME, organism-based; details: in vivo, read-out: Vdss; how it was run: as §2
[13] = Cmax in mouse at 3 mg/kg, po by LC-MS/MS analysis; assay type: ADME, organism-based; parameters: dose 3 mg/kg, route oral; details: in vivo; how it was run: as §2
[14] = AUC (0 to infinity) in mouse plasma at 3 mg/kg, po by LC-MS/MS analysis; assay type: ADME, organism-based; parameters: dose 3 mg/kg, route oral, time infinity; how it was run: as §2
[15] = AUC (0 to infinity) in mouse liver at 3 mg/kg, po by LC-MS/MS analysis; assay type: ADME, organism-based; parameters: dose 3 mg/kg, time infinity, route oral; how it was run: as §2
[16] = Ratio of AUC (0 to infinity) in mouse liver at 3 mg/kg, po to AUC (0 to infinity) in mouse plasma at 3 mg/kg, po by LC-MS/MS analysis; assay type: ADME, organism-based; details: liver and plasma, read-out: Ratio AUC; how it was run: as §2
[17] = test system: Salmonella typhimurium; assay: Mutagenicity in Salmonella typhimurium by Ames test; assay type: toxicity; details: salmonella enterica subsp. enterica serovar typhimurium
[18] = target: T1, Cytochrome P450 3A4 (Homo sapiens, UniProt P08684); assay: Inhibition of CYP3A4 (unknown origin); assay type: ADME
How it was run: (§3)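 CYP inhibition IC50 measured in a panel of five enzymes: CYP3A4, 2D6, 2C9, 2C19 and 1A2.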

[19] = target: Cytochrome P450 2D6 (Homo sapiens, UniProt P10635); assay: Inhibition of CYP2D6 (unknown origin); assay type: ADME; how it was run: as §3
[20] = target: Cytochrome P450 2C9 (Homo sapiens, UniProt P11712); assay: Inhibition of CYP2C9 (unknown origin); assay type: ADME; how it was run: as §3
[21] = target: Cytochrome P450 2C19 (Homo sapiens, UniProt P33261); assay: Inhibition of CYP2C19 (unknown origin); assay type: ADME; how it was run: as §3
[22] = target: T2, Cytochrome P450 1A2 (Homo sapiens, UniProt P05177); assay: Inhibition of CYP1A2 (unknown origin); assay type: ADME; how it was run: as §3
T2 sequence (P05177 whole entry): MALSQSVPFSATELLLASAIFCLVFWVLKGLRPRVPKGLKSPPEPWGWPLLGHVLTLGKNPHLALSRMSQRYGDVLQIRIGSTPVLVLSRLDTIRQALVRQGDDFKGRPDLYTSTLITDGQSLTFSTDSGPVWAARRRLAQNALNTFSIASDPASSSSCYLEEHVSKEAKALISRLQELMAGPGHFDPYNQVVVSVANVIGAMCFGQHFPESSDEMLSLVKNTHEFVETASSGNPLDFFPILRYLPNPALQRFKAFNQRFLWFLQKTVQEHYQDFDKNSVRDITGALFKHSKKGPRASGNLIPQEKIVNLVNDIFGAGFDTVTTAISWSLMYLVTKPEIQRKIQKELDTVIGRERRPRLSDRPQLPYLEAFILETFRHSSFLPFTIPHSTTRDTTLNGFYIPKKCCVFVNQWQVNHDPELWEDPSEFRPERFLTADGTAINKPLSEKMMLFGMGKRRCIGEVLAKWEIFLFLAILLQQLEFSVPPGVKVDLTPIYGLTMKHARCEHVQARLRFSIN

[23] = target: T1, Cytochrome P450 3A4; assay: Time dependent inhibition of CYP3A4 (unknown origin); assay type: ADME
[24] = test system: Hepatocyte; assay: Induction of CYP3A4 mRNA expression in human primary hepatocyte after 24 hrs by real-time PCR relative to rifampicin; assay type: ADME, cell-based; parameters: concentration or dose not given beside the values; details: hepatocytes
How it was run: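 CYP3A4 mRNA levels measured in primary human hepatocytes and expressed relative to the positive control rifampicin at 10 μM.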

[25] = test system: Hepatitis B virus; assay: Antiviral activity against HBV infected in human HepG2(2.2.15) cells assessed as decrease in HBV genome replication after 5 days by qPCR method; assay type: functional, cell-based; details: HepG2 2.2.15, 120 h
How it was run: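 HepG2.2.15 cells (stable HBV genome, Hep G2-derived; DMEM-F12, 10% FBS, penicillin/streptomycin, 0.5 mg/mL G418) seeded 3 × 10^4/well, incubated overnight at 37 °C. Compounds serially half-log diluted in DMSO, then in medium; final DMSO 0.5%. HBV DNA extracted and quantified by qPCR.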

[26] = Selectivity index, ratio of CC50 for HBV infected human HepDE19 cells to EC50 for HBV infected in human HepG2(2.2.15) cells
How it was run: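 Selectivity index calculated as CC50 (HepDE19, CCK-8 viability after 5 days) divided by EC50 (HBV DNA reduction in HepG2.2.15 cells, qPCR).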

[27] = Plasma clearance in mouse at 1 mg/kg, iv by LC-MS/MS analysis; assay type: ADME, organism-based; how it was run: as §2
[28] = AUC (0 to infinity) in mouse at 1 mg/kg, iv by LC-MS/MS analysis; assay type: ADME, organism-based; parameters: dose 1 mg/kg, time infinity, route intravenous; details: in vivo; how it was run: as §2
[29] = Oral bioavailability in mouse at 3 mg/kg, by LC-MS/MS analysis; assay type: ADME, organism-based; details: in vivo; how it was run: as §2
[30] = test system: Hepatitis B virus; assay: Antiviral activity against HBV infected in hydrodynamic injection BALB/c mouse model assessed as reduction of viral DNA copy numbers in liver at 3 to 12.5 mg/kg, po bid after 5 days by real-time PCR method; assay type: functional, organism-based
How it was run: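 Female BALB/c mice hydrodynamically injected via tail vein with replication-competent HBV DNA plasmid. From 20 h post-injection, dosed orally for 5 days: 3 or 12.5 mg/kg twice daily, with vehicle and entecavir 0.1 mg/kg once daily as controls. Liver HBV DNA copies measured by real-time qPCR; six mice per group, SEM.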

[31] = Glutathione reactivity assessed as adduct formation of the compound

T1 sequence (P08684 whole entry): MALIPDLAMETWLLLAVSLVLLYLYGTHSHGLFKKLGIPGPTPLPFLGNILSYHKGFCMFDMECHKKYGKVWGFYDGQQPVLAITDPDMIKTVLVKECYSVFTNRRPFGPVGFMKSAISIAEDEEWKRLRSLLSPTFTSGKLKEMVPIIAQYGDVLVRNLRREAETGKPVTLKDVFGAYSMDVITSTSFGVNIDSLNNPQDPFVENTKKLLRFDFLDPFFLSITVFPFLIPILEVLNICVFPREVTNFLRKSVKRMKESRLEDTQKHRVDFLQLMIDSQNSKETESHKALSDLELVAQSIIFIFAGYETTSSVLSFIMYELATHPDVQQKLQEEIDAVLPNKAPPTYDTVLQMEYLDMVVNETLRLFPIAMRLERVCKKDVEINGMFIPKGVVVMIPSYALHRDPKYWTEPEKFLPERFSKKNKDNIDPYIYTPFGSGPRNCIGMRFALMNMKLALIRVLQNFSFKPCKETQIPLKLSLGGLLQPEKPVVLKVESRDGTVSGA
Sequence of Cytochrome P450 2C9 (P11712 whole entry): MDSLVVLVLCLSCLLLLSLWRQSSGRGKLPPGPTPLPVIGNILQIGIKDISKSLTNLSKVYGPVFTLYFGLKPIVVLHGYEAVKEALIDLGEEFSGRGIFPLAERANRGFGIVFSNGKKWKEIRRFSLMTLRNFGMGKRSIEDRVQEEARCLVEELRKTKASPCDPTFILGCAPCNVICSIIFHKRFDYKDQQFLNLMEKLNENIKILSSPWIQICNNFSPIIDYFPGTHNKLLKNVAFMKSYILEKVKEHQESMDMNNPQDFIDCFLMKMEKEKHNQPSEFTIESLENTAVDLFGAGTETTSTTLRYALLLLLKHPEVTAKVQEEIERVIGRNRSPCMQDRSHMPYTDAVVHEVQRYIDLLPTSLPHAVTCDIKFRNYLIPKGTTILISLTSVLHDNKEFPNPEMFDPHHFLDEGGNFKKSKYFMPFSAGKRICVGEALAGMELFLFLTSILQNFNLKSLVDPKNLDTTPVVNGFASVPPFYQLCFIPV
Sequence of Cytochrome P450 2D6 (P10635 whole entry): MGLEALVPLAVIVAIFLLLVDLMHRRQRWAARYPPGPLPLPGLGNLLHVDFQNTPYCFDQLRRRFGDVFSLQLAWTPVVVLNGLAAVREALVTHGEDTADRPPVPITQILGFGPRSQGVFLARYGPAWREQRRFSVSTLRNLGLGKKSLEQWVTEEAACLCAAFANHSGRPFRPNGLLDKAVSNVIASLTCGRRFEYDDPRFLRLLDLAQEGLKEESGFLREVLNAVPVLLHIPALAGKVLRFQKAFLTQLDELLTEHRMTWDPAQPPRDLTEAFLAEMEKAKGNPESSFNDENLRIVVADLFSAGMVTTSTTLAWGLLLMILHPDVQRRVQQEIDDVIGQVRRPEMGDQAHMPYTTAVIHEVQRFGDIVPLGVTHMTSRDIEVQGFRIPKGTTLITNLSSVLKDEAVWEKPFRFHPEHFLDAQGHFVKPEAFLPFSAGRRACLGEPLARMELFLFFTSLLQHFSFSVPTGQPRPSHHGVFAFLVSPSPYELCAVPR
Sequence of Voltage-gated inwardly rectifying potassium channel KCNH2 (Q12809 whole entry): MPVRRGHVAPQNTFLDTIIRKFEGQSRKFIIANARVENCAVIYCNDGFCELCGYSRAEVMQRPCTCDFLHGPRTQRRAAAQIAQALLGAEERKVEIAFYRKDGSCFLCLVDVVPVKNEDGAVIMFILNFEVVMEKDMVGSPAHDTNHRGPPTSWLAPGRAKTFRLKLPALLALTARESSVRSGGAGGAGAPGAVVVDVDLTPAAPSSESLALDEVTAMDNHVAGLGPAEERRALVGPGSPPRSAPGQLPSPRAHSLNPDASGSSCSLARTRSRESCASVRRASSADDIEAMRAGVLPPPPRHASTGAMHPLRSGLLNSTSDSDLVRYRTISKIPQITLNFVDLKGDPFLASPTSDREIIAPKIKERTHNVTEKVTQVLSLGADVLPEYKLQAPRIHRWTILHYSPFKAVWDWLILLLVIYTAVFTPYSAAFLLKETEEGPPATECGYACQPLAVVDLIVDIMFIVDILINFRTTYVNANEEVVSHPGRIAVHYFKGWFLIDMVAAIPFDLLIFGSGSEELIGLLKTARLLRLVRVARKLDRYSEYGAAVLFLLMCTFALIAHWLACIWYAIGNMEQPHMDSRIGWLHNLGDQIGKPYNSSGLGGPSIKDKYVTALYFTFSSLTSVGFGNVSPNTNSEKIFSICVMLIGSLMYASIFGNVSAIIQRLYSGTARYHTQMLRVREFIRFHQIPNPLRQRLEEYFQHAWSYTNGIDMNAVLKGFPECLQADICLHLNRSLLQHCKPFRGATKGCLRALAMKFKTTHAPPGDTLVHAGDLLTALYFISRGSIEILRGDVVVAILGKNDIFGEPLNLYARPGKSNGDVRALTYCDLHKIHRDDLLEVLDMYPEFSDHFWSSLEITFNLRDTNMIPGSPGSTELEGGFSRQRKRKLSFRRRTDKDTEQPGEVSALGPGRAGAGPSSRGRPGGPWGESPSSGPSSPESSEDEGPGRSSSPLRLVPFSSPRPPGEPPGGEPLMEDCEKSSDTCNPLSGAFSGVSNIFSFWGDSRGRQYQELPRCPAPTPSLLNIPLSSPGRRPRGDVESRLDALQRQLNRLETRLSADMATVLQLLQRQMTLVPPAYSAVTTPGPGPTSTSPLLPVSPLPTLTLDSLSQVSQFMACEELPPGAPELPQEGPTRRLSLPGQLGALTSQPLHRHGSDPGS
Sequence of hERG (KCNH2) (Q12809 whole entry): as above
Sequence of Cytochrome P450 2C19 (P33261 whole entry): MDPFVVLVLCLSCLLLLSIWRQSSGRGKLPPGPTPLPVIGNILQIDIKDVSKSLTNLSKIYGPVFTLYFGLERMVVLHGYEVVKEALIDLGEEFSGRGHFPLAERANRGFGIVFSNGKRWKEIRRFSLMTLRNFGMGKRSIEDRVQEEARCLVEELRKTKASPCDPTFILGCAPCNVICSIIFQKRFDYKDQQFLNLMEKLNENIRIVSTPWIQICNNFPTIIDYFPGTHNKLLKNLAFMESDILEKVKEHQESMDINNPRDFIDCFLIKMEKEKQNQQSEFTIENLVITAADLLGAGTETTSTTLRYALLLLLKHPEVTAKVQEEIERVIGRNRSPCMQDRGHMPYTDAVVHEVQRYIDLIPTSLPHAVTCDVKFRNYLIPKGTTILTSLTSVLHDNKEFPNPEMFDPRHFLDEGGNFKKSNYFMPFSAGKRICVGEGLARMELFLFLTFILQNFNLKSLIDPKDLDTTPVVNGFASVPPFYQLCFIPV

Compound | CC50 at 120 h [1] [µM] | solubility [2] [µg/mL] | logD [5] | pKa [6] | pKa [7] | Papp at 18 h, 150 µM [8] [×10⁻⁶ cm/s] | fraction unbound at 5 h, 1 µM [9] | fraction unbound at 5 h, 1 µM [10] | half-life [11] [h] | Vd [12] [L/kg] | Cmax [13] [ng/mL] | AUC(0-inf) [14] [ng·h/mL] | AUC(0-inf) [15] [ng·h/mL] | Kp [16] | Activity [24] [%] | EC50 [25] [µM] | Ratio CC50/EC50 [26] | further results
COC(=O)C1=C(CN2CCOC[C@H]2C(=O)O)N=C(c2nccs2)N[C@H]1c1ccc(F)cc1Cl | > 100 | > 666 | 0.06 | 1.8 | 5.8 | 1.4 | 0.057 | 0.074 | 1.5 | 2.5 | 413 | 962 | 11800 | 12.3 | 111 | – | – | inhibition (INH) [3]: Not Active; IC20 [4]: > 10 µM; Activity [17]: Non-Toxic; IC50 [18]: > 50 µM; IC50 [19]: > 50 µM; IC50 [20]: > 50 µM; IC50 [21]: > 50 µM; IC50 [22]: > 50 µM; TDI [23]: Not Active
COC(=O)C1=C(CN2CCOC[C@H]2C(=O)O)NC(c2nc(C(F)(F)F)cs2)=N[C@H]1c1ccc(F)cc1Cl | > 100 | – | – | – | – | – | – | – | – | – | – | – | – | – | 72 | 0.003 | >33333 | –
COC(=O)C1=C(CN2CCO[C@H](C)[C@H]2C(=O)O)NC(c2nccs2)=N[C@H]1c1ccc(F)cc1Cl | > 100 | > 667 | – | – | – | – | – | – | – | – | – | – | – | – | 81 | 0.007 | – | –
CCOC(=O)C1=C(CN2CCOC[C@H]2C(=O)O)NC(c2nccs2)=N[C@H]1c1cccc(F)c1Cl | > 100 | > 679 | 0.42 | 1.8 | 5.7 | 3.3 | 0.02 | 0.022 | 3 | 4.1 | 783 | 624 | 2000 | 3.2 | 144 | 0.0008 | 125000 | clearance [27]: 66 mL/min/kg; AUC(0-inf) [28]: 253 ng·h/mL; bioavailability [29]: 82%
COC(=O)C1=C(CN2CCOC[C@H]2C(=O)O)NC(c2nccs2)=N[C@H]1c1ccc(F)cc1Cl | – | – | – | – | – | – | – | – | – | – | – | – | – | – | – | – | – | Activity [30]: Active; Stability [31]: Stable
CCOC(=O)C1=C(CN2CCOC[C@H]2C(=O)O)NC(c2nccs2)=N[C@H]1c1ccc(F)cc1Cl | > 100 | – | – | – | – | – | – | – | – | – | – | – | – | – | 183 | 0.002 | – | –
COC(=O)C1=C(CN2CCOC[C@H]2C(=O)O)NC(c2nccs2)=N[C@H]1c1ccc(F)c(F)c1C | > 100 | > 604 | 0.44 | < 2.5 | 5.7 | 2.7 | 0.054 | 0.062 | 1.4 | 1.9 | 283 | 344 | 9210 | 27 | 56 | 0.002 | >50000 | clearance [27]: 44 mL/min/kg; AUC(0-inf) [28]: 379 ng·h/mL; bioavailability [29]: 30%
